Measured values taken from ChEMBL document CHEMBL3525967, “In vitro glucuronidation of the antibacterial triclocarban and its oxidative metabolites” (Drug Metab Dispos, 2012).

What was measured:
[1] = Drug metabolism in cynomolgus monkey liver microsomes assessed as glucuronidation incubated for 5 mins prior to UDPGA addition measured after 5 to 30 mins by LC-UV analysis; format: ADME, Macaca fascicularis
How it was run: (§1)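 Microsomes or Sf-9 Supersomes (5 µg protein in 200 µL 100 mM potassium phosphate pH 7.4) pre-treated with alamethicin on ice 15 min; substrate 10 µM final (2% DMSO), MgCl2 and saccharolactone 10 mM each; 5 min preincubation at 37 °C, then UDPGA to start. Samples taken at 5, 10, 15, 30 min (or 2, 5, 10, 15 min) into ACN with internal standard; LC-UV-ESI-MS/MS.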

[2] = molecular target: T1, UDP-glucuronosyltransferase 2B15 (Homo sapiens, UniProt P54855); experiment: Drug metabolism assessed as human UGT2B15-mediated glucuronidation expressed in baculovirus infected insect sf9 cells incubated for 5 mins prior to UDPGA addition measured after 5 to 30 mins by LC-UV analysis; format: ADME; how it was run: as §1
T1 sequence (P54855 whole entry): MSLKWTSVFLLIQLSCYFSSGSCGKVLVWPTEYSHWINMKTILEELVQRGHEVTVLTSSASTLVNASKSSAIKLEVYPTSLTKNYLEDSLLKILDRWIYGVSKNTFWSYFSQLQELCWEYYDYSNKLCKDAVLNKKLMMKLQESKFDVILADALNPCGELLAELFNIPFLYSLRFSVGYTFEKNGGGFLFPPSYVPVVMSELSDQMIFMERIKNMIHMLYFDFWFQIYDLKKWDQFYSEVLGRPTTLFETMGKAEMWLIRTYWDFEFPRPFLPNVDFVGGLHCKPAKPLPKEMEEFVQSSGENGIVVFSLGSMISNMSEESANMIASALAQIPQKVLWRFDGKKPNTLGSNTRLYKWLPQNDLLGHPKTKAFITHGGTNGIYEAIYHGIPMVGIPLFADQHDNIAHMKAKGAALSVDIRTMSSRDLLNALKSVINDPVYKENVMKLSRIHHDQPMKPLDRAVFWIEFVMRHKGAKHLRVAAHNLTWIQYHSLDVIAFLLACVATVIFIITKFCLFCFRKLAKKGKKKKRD

[3] = molecular target: T2, UDP-glucuronosyltransferase 2B17 (Homo sapiens, UniProt O75795); experiment: Drug metabolism assessed as human UGT2B17-mediated glucuronidation expressed in baculovirus infected insect sf9 cells incubated for 5 mins prior to UDPGA addition measured after 5 to 30 mins by LC-UV analysis; format: ADME; how it was run: as §1
T2 sequence (O75795 whole entry): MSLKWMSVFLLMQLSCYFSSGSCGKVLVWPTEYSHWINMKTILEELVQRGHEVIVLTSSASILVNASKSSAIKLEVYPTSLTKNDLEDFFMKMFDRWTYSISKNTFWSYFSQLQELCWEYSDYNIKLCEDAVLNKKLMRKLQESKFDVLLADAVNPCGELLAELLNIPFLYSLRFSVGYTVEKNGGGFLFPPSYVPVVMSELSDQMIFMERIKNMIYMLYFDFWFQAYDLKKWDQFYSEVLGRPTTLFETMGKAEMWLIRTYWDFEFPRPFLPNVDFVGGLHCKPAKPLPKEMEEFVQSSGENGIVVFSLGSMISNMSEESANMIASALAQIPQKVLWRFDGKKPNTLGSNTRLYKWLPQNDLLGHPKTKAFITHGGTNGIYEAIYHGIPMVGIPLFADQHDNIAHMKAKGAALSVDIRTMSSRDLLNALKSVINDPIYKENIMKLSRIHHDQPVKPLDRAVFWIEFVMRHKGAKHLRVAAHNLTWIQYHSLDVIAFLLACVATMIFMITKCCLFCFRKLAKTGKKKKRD

Liver microsome = experiment: Drug metabolism in human liver microsomes assessed as glucuronidation incubated for 5 mins prior to UDPGA addition measured after 5 to 30 mins by LC-UV analysis; format: ADME; how it was run: as §1
[4] = molecular target: T3, UDP-glucuronosyltransferase 2B7 (Homo sapiens, UniProt P16662); experiment: Drug metabolism assessed as human UGT2B7-mediated glucuronidation expressed in baculovirus infected insect sf9 cells incubated for 5 mins prior to UDPGA addition measured after 5 to 30 mins by LC-UV analysis; format: ADME; how it was run: as §1
T3 sequence (P16662 whole entry): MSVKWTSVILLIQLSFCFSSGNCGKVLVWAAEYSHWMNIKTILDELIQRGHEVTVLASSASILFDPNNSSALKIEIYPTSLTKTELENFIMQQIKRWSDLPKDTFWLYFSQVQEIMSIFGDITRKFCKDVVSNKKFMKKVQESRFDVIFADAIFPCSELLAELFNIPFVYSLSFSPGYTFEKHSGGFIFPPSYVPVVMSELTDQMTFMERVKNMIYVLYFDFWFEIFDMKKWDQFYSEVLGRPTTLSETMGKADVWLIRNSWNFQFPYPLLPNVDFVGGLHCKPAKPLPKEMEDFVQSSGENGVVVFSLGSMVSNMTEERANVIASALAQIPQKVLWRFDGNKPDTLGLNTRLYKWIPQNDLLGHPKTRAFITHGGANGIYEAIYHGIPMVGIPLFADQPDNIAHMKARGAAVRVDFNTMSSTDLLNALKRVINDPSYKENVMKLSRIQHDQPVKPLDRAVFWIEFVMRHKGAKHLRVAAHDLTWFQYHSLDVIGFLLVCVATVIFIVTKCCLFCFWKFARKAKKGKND

[5] = molecular target: T4, UDP-glucuronosyltransferase 1A6 (Homo sapiens, UniProt P19224); experiment: Drug metabolism assessed as human UGT1A6-mediated glucuronidation expressed in baculovirus infected insect sf9 cells incubated for 5 mins prior to UDPGA addition measured after 5 to 30 mins by LC-UV analysis; format: ADME; how it was run: as §1
T4 sequence (P19224 whole entry): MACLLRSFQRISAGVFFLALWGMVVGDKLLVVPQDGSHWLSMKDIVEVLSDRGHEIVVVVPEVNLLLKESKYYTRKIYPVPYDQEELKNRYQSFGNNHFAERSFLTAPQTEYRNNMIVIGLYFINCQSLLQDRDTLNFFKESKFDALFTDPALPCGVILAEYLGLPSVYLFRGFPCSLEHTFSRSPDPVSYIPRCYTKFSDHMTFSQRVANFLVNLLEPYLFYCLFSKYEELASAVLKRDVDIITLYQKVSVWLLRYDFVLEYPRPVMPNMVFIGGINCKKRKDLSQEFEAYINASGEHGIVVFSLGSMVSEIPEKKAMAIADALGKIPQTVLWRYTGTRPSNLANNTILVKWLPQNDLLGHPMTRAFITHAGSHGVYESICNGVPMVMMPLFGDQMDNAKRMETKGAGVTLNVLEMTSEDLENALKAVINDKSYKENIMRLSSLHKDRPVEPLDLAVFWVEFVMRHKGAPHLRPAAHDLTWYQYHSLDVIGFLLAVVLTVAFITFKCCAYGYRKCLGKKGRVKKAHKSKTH

[6] = Drug metabolism in human kidney microsomes assessed as N'-glucuronide-triclocarban formation incubated for 5 mins prior to UDPGA addition measured after 5 to 30 mins by LC-UV analysis; format: ADME
How it was run: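 Pooled human kidney or liver microsomes (liver: 25 mixed-gender donors), 5 µg protein, in 200 µL 100 mM potassium phosphate pH 7.4. Alamethicin pre-treated on ice 15 min. Final 10 µM TCC (2% DMSO), with 10 mM MgCl2 and 10 mM saccharolactone, preincubated 5 min at 37 °C. Started with UDPGA (20 mM stock). Sampled at 5, 10, 15 and 30 min into ACN containing 1 µM DCC internal standard.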

| Compound | Drug metabolism [1] | Drug metabolism [2] | Drug metabolism [3] | Drug metabolism (Liver microsome) | Drug metabolism ([4]; BLD = below limit of detection) | Drug metabolism [5] | Drug metabolism [4] | Drug metabolism [6] |
| --- | --- | --- | --- | --- | --- | --- | --- | --- |
| O=C(Nc1ccc(Cl)c(Cl)c1)Nc1ccc(Cl)cc1O | 22800 pmol/min/mg | metabolite_not_detected | metabolite_not_detected | 2700 pmol/min/mg | BLD | metabolite_not_detected |  |  |
| O=C(Nc1ccc(Cl)cc1)Nc1cc(Cl)c(Cl)cc1O | 16300 pmol/min/mg | metabolite_not_detected | metabolite_not_detected | 8500 pmol/min/mg | BLD | metabolite_not_detected |  |  |
| O=C(Nc1ccc(Cl)c(O)c1)Nc1ccc(Cl)c(Cl)c1 | 9500 pmol/min/mg | metabolite_not_detected | metabolite_not_detected | 5200 pmol/min/mg |  | metabolite_not_detected | metabolite_not_detected |  |
| O=C(Nc1ccc(Cl)cc1)Nc1ccc(Cl)c(Cl)c1 [TRICLOCARBAN] |  |  |  |  |  |  |  | metabolite_not_detected |
